Reference: ChEMBL document CHEMBL1124761, “Polyamine analogues with antitumor activity” (J Med Chem, 1990)
Active and inactive are the calls of the source. The calls are words filed in the database; no cut-off is given here.

Tests used:
[1] = system: L1210; experiment: (§1) Antitumor activity against L1210 leukemia in BDF1 male mice at the dose of 10 mg/kg; type: functional, Mus musculus
How it was run: (§2)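 BDF1 male mice were inoculated ip with 10^5 L1210 cells on day 0. Agents were given ip once daily on days 1-9, alone or with diallenylputrescine at 2.5 or 5.0 mg/kg. Mean survival time was reported ± SD (n=5). %T/C = treated survival/control survival × 100.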

[2] = system: L1210; experiment: (§3) Antitumor activity against L1210 leukemia in BDF1 male mice at the dose of 10 mg/kg when given with 5.0 mg/kg of diallenylputrescine; type: functional, Mus musculus; how it was run: as §2
[3] = system: L1210; experiment: (§4) Antitumor activity against L1210 leukemia in BDF1 male mice at the dose of 5 mg/kg; type: functional, Mus musculus; set-up: unit not given here; how it was run: as §2
[4] = system: L1210; experiment: (§5) Antitumor activity against L1210 leukemia in BDF1 male mice at the dose of 5 mg/kg when given with 5.0 mg/kg of diallenylputrescine; type: functional, Mus musculus; how it was run: as §2
[5] = system: L1210; experiment: as §1; type: functional, Mus musculus; remark: listed apart in the source
How it was run: (§6)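 L1210 leukemia, 10^5 cells inoculated ip into BDF1 male mice on day 0. Analogue given ip once daily on days 1-9; where stated, diallenylputrescine (PAO inhibitor) was co-given at 2.5 or 5.0 mg/kg. Mean survival time ± SD (n=5). %T/C = treated survival time/control survival time × 100.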

[6] = system: L1210; experiment: as §3; type: functional, Mus musculus; how it was run: as §6; remark: listed apart in the source
[7] = system: L1210; experiment: as §4; type: functional, Mus musculus; how it was run: as §6
[8] = system: L1210; experiment: as §5; type: functional, Mus musculus; how it was run: as §6; remark: listed apart in the source
[9] = system: L1210; experiment: Tested for the T/C (survival time treated /survival time control x 100) after intraperitoneal administration of 5 mg/kg in 10 E 5 L1210 cells on day 0; type: functional, Mus musculus
How it was run: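 Male BDF1 mice, in groups of six, were inoculated ip with 10^5 L1210 cells on day 0. Tetrahydrochloride salts were given at 5 mg/kg every 3 h (×4) on days 3-5. T/C = survival time treated/survival time control × 100.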

[10] = system: L1210; experiment: Tested for the T/C (survival time treated/survival time control x 100) after intraperitoneal administration of 50 mg/Kg in 10 E 5 L1210 cells on day 0; not active; type: functional; settings: Mus musculus
[11] = Tested for in vitro half life period against polyamine oxidase after intraperitoneal administration; type: ADME; settings: ip
[12] = biological target: Peroxisomal N(1)-acetyl-spermine/spermidine oxidase (Mus musculus) (UniProt Q8C0L6); experiment: Tested for the in vivo inhibitory activity against polyamine oxidase in mice at a dose of 1 mg/kg; type: functional, organism-based; set-up: dose 1 mg/kg
How it was run: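 Mice received drug ip 24 h before sacrifice. Liver homogenised and polyamine oxidase activity assayed. Protein by Bradford method with BSA standard.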

[13] = system: L1210; experiment: Effect of 25 mg/kg putrescine coadministered with 25 mg/kg compound on the tumor cell concentration (L1210) of compound; type: functional, Mus musculus
How it was run: (§7)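 BDF1 male mice bearing ip L1210 cells. Starting day 4, ip dosing with analogue, alone or with putrescine or spermidine, at the doses indicated. Killed 4 h after the final dose; tumour cells recovered by peritoneal lavage. Drug and polyamines quantified by HPLC, pmol/10^6 cells, mean of three determinations.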

[14] = system: L1210; experiment: Effect of 25 mg/kg putrescine coadministered with 25 mg/kg compound on the tumor cell concentration (L1210) of putrescine; type: functional, Mus musculus; how it was run: as §7
[15] = system: L1210; experiment: Effect of 25 mg/kg putrescine coadministered with 25 mg/kg compound on the tumor cell concentration (L1210) of spermidine; type: functional, Mus musculus; how it was run: as §7
[16] = system: L1210; experiment: Effect of 25 mg/kg putrescine coadministered with 25 mg/kg compound on the tumor cell concentration (L1210) of spermine; type: functional, Mus musculus; how it was run: as §7
[17] = system: L1210; experiment: (§8) Antitumor activity against L1210 leukemia in BDF1 male mice at the dose of 5 mg/kg when given with 2.5 mg/kg of diallenylputrescine; type: functional, Mus musculus; how it was run: as §2
[18] = system: L1210; experiment: as §8; type: functional, Mus musculus; how it was run: as §6; remark: listed apart in the source
[19] = system: L1210; experiment: Effect of 25 mg/kg spermidine coadministered with 25 mg/kg compound on the tumor cell concentration (L1210) of compound; type: functional, Mus musculus; how it was run: as §7
[20] = system: L1210; experiment: Effect of 25 mg/kg spermidine coadministered with 25 mg/kg compound on the tumor cell concentration (L1210) of putrescine; type: functional, Mus musculus; how it was run: as §7
[21] = system: L1210; experiment: Effect of 25 mg/kg spermidine coadministered with 25 mg/kg compound on the tumor cell concentration (L1210) of spermidine; type: functional, Mus musculus; how it was run: as §7
[22] = system: L1210; experiment: Effect of 25 mg/kg spermidine coadministered with 25 mg/kg compound on the tumor cell concentration (L1210) of spermine; type: functional, Mus musculus; how it was run: as §7
[23] = system: L1210; experiment: Tested for the T/C (survival time treated /survival time control x 100) after intraperitoneal administration of 25 mg/kg in 10 E 5 L1210 cells on day 0; type: functional, Mus musculus
[24] = system: L1210; experiment: Modulation of the antitumor activity against L1210 Leukemia at 25 mg/kg along with 25 mg/kg putrescine days 1-7, 1 dose / day; type: functional, Mus musculus
[25] = system: L1210; experiment: Modulation of the antitumor activity against L1210 Leukemia at 25 mg/kg along with 25 mg/kg spermidine days 1-7, 1 dose / day; type: functional, Mus musculus
[26] = system: L1210; experiment: Modulation of the antitumor activity against L1210 Leukemia by 25 mg/kg ip days 1-7, 1 dose/day; type: functional, Mus musculus; settings: route intraperitoneal
[27] = system: L1210; experiment: Effect of 25 mg/kg putrescine or spermidine coadministered with 25 mg/kg compound on the tumor cell concentration (L1210) of compound; type: functional, Mus musculus; how it was run: as §7
[28] = system: L1210; experiment: Effect of 25 mg/kg putrescine or spermidine coadministered with 25 mg/kg compound on the tumor cell concentration (L1210) of putrescine; type: functional, Mus musculus; how it was run: as §7
[29] = system: L1210; experiment: Effect of 25 mg/kg putrescine or spermidine coadministered with 25 mg/kg compound on the tumor cell concentration (L1210) of spermidine; type: functional, Mus musculus; how it was run: as §7
[30] = system: L1210; experiment: Effect of 25 mg/kg putrescine or spermidine coadministered with 25 mg/kg compound on the tumor cell concentration (L1210) of spermine; type: functional, Mus musculus; how it was run: as §7

Sequence of Peroxisomal N(1)-acetyl-spermine/spermidine oxidase (Mus musculus) (Q8C0L6 whole entry): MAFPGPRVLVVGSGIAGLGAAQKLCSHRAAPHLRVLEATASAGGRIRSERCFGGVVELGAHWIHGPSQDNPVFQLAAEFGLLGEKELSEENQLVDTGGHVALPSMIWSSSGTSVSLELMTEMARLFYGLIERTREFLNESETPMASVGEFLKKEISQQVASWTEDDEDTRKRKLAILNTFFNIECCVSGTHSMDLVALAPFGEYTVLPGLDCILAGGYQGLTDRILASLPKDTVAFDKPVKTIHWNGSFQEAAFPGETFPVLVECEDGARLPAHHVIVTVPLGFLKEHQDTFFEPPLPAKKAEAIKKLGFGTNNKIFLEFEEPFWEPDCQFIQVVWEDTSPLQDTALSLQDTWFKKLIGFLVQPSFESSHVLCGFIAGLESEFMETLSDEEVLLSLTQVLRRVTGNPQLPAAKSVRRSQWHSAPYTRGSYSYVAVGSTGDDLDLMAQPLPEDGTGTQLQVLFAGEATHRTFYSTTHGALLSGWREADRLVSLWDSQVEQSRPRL

## CCNCCCNCCCCCCCCNCCCN.Cl.Cl.Cl.Cl
[1]
  Mean survival time: 9
[2]
  Mean survival time: 12.4
[3]
  Mean survival time: 7.6
[4]
  Mean survival time: 8.4
[5]
  T/C: 112%
[6]
  T/C: 155%
[7]
  T/C: 100%
[8]
  T/C: 105%
[9]
  T/C: 145%

## c1ccc(CNCCCNCCCCCCCCNCCCNCc2ccccc2)cc1
[10]
  T/C: inactive

## C=C=CCNCCCNCCCNCC=C=C
[11]
  T50: 4 min
[10]
  T/C: inactive
[12]
  PAO activity (pM min-1 mg-1): 1

## CN(CCCN)CCCCCCCCN(C)CCCN
[10]
  T/C: inactive

## CNCCCCCCCCNC
[10]
  T/C: inactive

## NCCCCN.NCCCNCCCCCCCCNCCCN
[13]
  Effect: 520 pM (10e6*cells)-1
[14]
  Effect: 120 pM (10e6*cells)-1
[15]
  Effect: 1060 pM (10e6*cells)-1
[16]
  Effect: 799 pM (10e6*cells)-1

## NCCCCCCCCNCCCN
[10]
  T/C: inactive

## CNCCCNCCCNC
[10]
  T/C: inactive

## CCCNCCCNCCCCCCCCNCCCNCCC
[10]
  T/C: inactive

## C=C=CCNCCCNCCCCCCCCNCCCNCC=C=C.Cl.Cl.Cl.Cl
[11]
  T50: 2 min
[10]
  T/C: inactive
[12]
  PAO activity: 4.1 pM/min

## NCCCNCCCOCCCNCCCN
[10]
  T/C: inactive

## NCCCCCCCCN
[10]
  T/C: inactive

## CC(N)CCNCCCCCCCCNCCC(C)N.Cl.Cl.Cl.Cl (centres undefined)
[3]
  Mean survival time: 13.3
[17]
  Mean survival time: 25.6
[7]
  T/C: 195%
[18]
  T/C: 376%
[9]
  T/C: 206%

## CNCCCNCCCCCCCCNCCCNC.Cl.Cl.Cl.Cl
[1]
  Mean survival time: 13.8
[2]
  Mean survival time: 25.4
[3]
  Mean survival time: 11.4
[4]
  Mean survival time: 12.6
[5]
  T/C: 172%
[6]
  T/C: 317%
[7]
  T/C: 142%
[8]
  T/C: 157%
[9]
  T/C: 206%

## CN(C)CCCNCCCCCCCCNCCCN(C)C
[10]
  T/C: inactive

## C=C=CCNCCCCNCC=C=C
[11]
  T50: 1 min

## NCCCCNCCCN.NCCCNCCCCCCCCNCCCN
[19]
  Effect: 114 pM (10e6*cells)-1
[20]
  Effect: 51.7 pM (10e6*cells)-1
[21]
  Effect: 2174 pM (10e6*cells)-1
[22]
  Effect: 817 pM (10e6*cells)-1

## CN(C)CCCNCCCN(C)C
[10]
  T/C: inactive

## NCCCSCCCN
[10]
  T/C: inactive

## NCCCCSCCCN
[10]
  T/C: inactive

## NCCCOCCCN
[10]
  T/C: inactive

## NCCCNCCCN [NORSPERMIDINE]
[23]
  T/C: 179%

## Cl.Cl.Cl.Cl.NCCCNCCCCCCCCNCCCN
[24]
  Mean survival time: 15 days
[25]
  Mean survival time: 8.3 days
[26]
  Mean survival time: 16.2 days
[27]
  Effect: 580 pM (10e6*cells)-1
[28]
  Effect: 37.4 pM (10e6*cells)-1
[29]
  Effect: 1711 pM (10e6*cells)-1
[30]
  Effect: 1110 pM (10e6*cells)-1
[9]
  T/C: 350%

## CCNCCCNCCCCCCCCNCCCNCC.Cl.Cl.Cl.Cl
[1]
  Mean survival time: 9
[2]
  Mean survival time: 23
[3]
  Mean survival time: 9.8
[4]
  Mean survival time: 11.4
[5]
  T/C: 112%
[6]
  T/C: 287%
[7]
  T/C: 122%
[8]
  T/C: 142%
[9]
  T/C: 135%

## NCCCCCCCN
[10]
  T/C: inactive

## CC(CCN)NCCCCCCCCNC(C)CCN (centres undefined)
[10]
  T/C: inactive

## CCCCNCCCNCCCCCCCCNCCCNCCCC
[10]
  T/C: inactive

## CN(CCCN)CCCN
[10]
  T/C: inactive

## NCCCS(=O)(=O)CCCN
[10]
  T/C: inactive
